# Measurements taken from ChEMBL document CHEMBL1157834, “Structure-activity relationships of carbocyclic 6-benzylthioinosine analogues as subversive substrates of Toxoplasma gondii adenosine kinase” (Bioorg Med Chem, 2010).
# Tests used:
# [1] = molecular target: T1, Adenosine kinase (Toxoplasma gondii, UniProt Q9TVW2); assay: Binding affinity to Toxoplasma gondii adenosine kinase after 20 mins by radioactivity method
# T1 sequence (Q9TVW2 whole entry): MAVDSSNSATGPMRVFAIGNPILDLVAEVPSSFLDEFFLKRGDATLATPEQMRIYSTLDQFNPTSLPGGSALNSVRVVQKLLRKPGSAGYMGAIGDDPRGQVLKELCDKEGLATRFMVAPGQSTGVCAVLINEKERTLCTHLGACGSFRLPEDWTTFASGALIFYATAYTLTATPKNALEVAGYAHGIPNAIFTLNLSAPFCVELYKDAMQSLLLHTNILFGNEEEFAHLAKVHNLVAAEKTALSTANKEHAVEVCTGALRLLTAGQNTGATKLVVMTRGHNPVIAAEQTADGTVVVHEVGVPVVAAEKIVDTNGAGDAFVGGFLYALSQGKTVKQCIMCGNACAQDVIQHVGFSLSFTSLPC
# In short: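 Purified cloned T. gondii adenosine kinase in 50 mM Tris–Cl pH 7.4 with 2.5 mM ATP, 5 mM MgCl₂, 5 mM creatine phosphate, creatine kinase and [8-¹⁴C]adenosine (55 Ci/mol), with or without varied compound, at 37 °C under linear conditions. Stopped by boiling; adenosine and AMP separated by TLC (CHCl₃/MeOH/AcOH 102:12:6) and radioactivity quantified. Apparent Ki taken as apparent Km. ≥2 experiments in triplicate.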
# [2] = tested on: Toxoplasma gondii; assay: Antimicrobial activity against wild-type Toxoplasma gondii RH infected in human CRL1634 cells assessed as intracellular parasite survival at 5 uM after 18 hrs by [5,6-[…]]uracil-based scintillation counting; assay type: functional
# In short: (§1)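 Confluent human foreskin fibroblasts (≤20 passages, RPMI-1640) plated ~5×10⁵/well for 24 h at 37 °C, 5% CO₂. Infected with isolated tachyzoites in 3% FBS medium, 1 parasite/cell, for 1 h, then washed with 10% FBS medium. Compounds in 50% ethanol added to 0–50 µM (final ethanol 2.5%). After 18 h, drug-free medium with [5,6-³H]uracil (5 µCi/mL) for 6 h. TCA precipitates collected on glass-fiber filters and counted by scintillation. Growth taken as % uptake of treated vs untreated; ≥2 experiments in triplicate.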
# [3] = tested on: Toxoplasma gondii; assay: Antimicrobial activity against wild-type Toxoplasma gondii RH infected in human CRL1634 cells assessed as intracellular parasite survival at 10 uM after 18 hrs by [5,6-[…]]uracil-based scintillation counting; assay type: functional; in short: as §1
# [4] = tested on: Toxoplasma gondii; assay: Antimicrobial activity against wild-type Toxoplasma gondii RH infected in human CRL1634 cells assessed as intracellular parasite survival at 25 uM after 18 hrs by [5,6-[…]]uracil-based scintillation counting; assay type: functional; in short: as §1
# [5] = tested on: Toxoplasma gondii; assay: Antimicrobial activity against wild-type Toxoplasma gondii RH infected in human CRL1634 cells assessed as intracellular parasite survival at 50 uM after 18 hrs by [5,6-[…]]uracil-based scintillation counting; assay type: functional; in short: as §1
# [6] = tested on: Toxoplasma gondii; assay: Antimicrobial activity against Toxoplasma gondii infected in human CRL1634 cells assessed as intracellular parasite survival at 25 uM after 18 hrs by [5,6-[…]]uracil-based scintillation counting; assay type: functional; in short: as §1
# [7] = tested on: Toxoplasma gondii (RH strain); assay: Activity against Toxoplasma gondii RH in human CRL1634 cells after 18 hrs by [5,6-3H]uracil incorporation assay
# [8] = species: Homo sapiens; assay: Cytotoxicity against uninfected human CRL1634 cells assessed as cell viability at 5 uM after 48 hrs by MTT assay
# [9] = species: Homo sapiens; assay: Cytotoxicity against uninfected human CRL1634 cells assessed as cell viability at 10 uM after 48 hrs by MTT assay
# [10] = tested on: Toxoplasma gondii; assay: Antimicrobial activity against adenosine kinase deficient Toxoplasma gondii TgAK-3 infected in human CRL1634 cells assessed as intracellular parasite survival at 5 uM after 18 hrs by [5,6-[…]]uracil-based scintillation counting; assay type: functional; in short: as §1
# [11] = tested on: Toxoplasma gondii; assay: Antimicrobial activity against adenosine kinase deficient Toxoplasma gondii TgAK-3 infected in human CRL1634 cells assessed as intracellular parasite survival at 10 uM after 18 hrs by [5,6-[…]]uracil-based scintillation counting; assay type: functional; in short: as §1
# [12] = tested on: Toxoplasma gondii; assay: Antimicrobial activity against adenosine kinase deficient Toxoplasma gondii TgAK-3 infected in human CRL1634 cells assessed as intracellular parasite survival at 25 uM after 18 hrs by [5,6-[…]]uracil-based scintillation counting; assay type: functional; in short: as §1
# [13] = tested on: Toxoplasma gondii; assay: Antimicrobial activity against adenosine kinase deficient Toxoplasma gondii TgAK-3 infected in human CRL1634 cells assessed as intracellular parasite survival at 50 uM after 18 hrs by [5,6-[…]]uracil-based scintillation counting; assay type: functional; in short: as §1
# [14] = molecular target: T2, Adenosine kinase (Toxoplasma gondii) (UniProt Q9TVW2); assay: Ratio of Km for carbocyclic 6-benzylthioinosine to Km for drug for binding affinity to Toxoplasma gondii adenosine kinase after 20 mins by radioactivity method
# T2 sequence (whole entry): T1 sequence (Q9TVW2 whole entry)
smiles,measurement,setting,value
OC[C@H]1C[C@@H](n2cnc3c(SCc4ccccc4)ncnc32)[C@H](O)[C@@H]1O,Ki,[1],105 µM
N#Cc1ccc(CSc2ncnc3c2ncn3[C@@H]2C[C@H](CO)[C@@H](O)[C@H]2O)cc1,Ki,[1],129 µM
OC[C@H]1C[C@@H](n2cnc3c(SCc4ccccc4F)ncnc32)[C@H](O)[C@@H]1O,Ki,[1],54.8 µM
Cc1cc(C)c(CSc2ncnc3c2ncn3[C@@H]2C[C@H](CO)[C@@H](O)[C@H]2O)c(C)c1,Ki,[1],63.1 µM
OC[C@H]1C[C@@H](n2cnc3c(SCc4ccc(Br)cc4)ncnc32)[C@H](O)[C@@H]1O,Ki,[1],21.1 µM
OC[C@H]1C[C@@H](n2cnc3c(SCc4ccc(Cl)c(Cl)c4)ncnc32)[C@H](O)[C@@H]1O,Ki,[1],16.8 µM
OC[C@H]1O[C@@H](n2cnc3c(SCc4ccccc4)ncnc32)[C@H](O)[C@@H]1O [6-BENZYLTHIOINOSINE],Ki,[1],14.3 µM
Cc1ccccc1CSc1ncnc2c1ncn2[C@@H]1C[C@H](CO)[C@@H](O)[C@H]1O,Ki,[1],24.9 µM
Nc1ccc(S(=O)(=O)Nc2ncccn2)cc1 [SULFADIAZINE],Activity,[2],93%
same,Activity,[3],58%
same,Activity,[4],53%
same,Activity,[5],46%
same,Activity,[6],100%
same,IC50,[7],27.3 µM
same,Activity,[8],98%
same,Activity,[9],100%
OC[C@H]1C[C@@H](n2cnc3c(SCc4ccc(Cl)cc4)ncnc32)[C@H](O)[C@@H]1O,Ki,[1],15.6 µM
same,Activity,[2],73%
same,Activity,[3],12%
same,Activity,[4],0%
same,Activity,[5],0%
same,Activity,[10],100%
same,Activity,[11],100%
same,Activity,[12],100%
same,Activity,[13],100%
same,Activity,[6],100%
same,IC50,[7],14.5 µM
same,Activity,[8],100%
same,Activity,[9],100%
CCc1nc(N)nc(N)c1-c1ccc(Cl)cc1 [PYRIMETHAMINE],Activity,[2],99%
same,Activity,[3],55%
same,Activity,[4],25%
same,Activity,[5],23%
same,Activity,[6],108%
same,IC50,[7],16.1 µM
same,Activity,[8],101%
same,Activity,[9],100%
OC[C@H]1C[C@@H](n2cnc3c(SCc4ccc(OC(F)(F)F)cc4)ncnc32)[C@H](O)[C@@H]1O,Ki,[1],65.5 µM
COC(=O)c1ccc(CSc2ncnc3c2ncn3[C@@H]2C[C@H](CO)[C@@H](O)[C@H]2O)cc1,Ki,[1],40.9 µM
OC[C@H]1C[C@@H](n2cnc3c(SCc4c(F)cccc4Cl)ncnc32)[C@H](O)[C@@H]1O,Ki,[1],31.3 µM
OC[C@H]1C[C@@H](n2cnc3c(SCc4ccc(F)cc4)ncnc32)[C@H](O)[C@@H]1O,Ki,[1],31.9 µM
Cc1ccc(CSc2ncnc3c2ncn3[C@@H]2C[C@H](CO)[C@@H](O)[C@H]2O)cc1,Ki,[1],7.5 µM
same,Ratio,[14],14
same,Activity,[2],43%
same,Activity,[3],2.5%
same,Activity,[4],0%
same,Activity,[5],0%
same,Activity,[10],99%
same,Activity,[11],100%
same,Activity,[12],100%
same,Activity,[13],100%
same,Activity,[6],100%
same,IC50,[7],11.9 µM
same,Activity,[8],100%
same,Activity,[9],100%
OC[C@H]1C[C@@H](n2cnc3c(SCc4ccccc4Cl)ncnc32)[C@H](O)[C@@H]1O,Ki,[1],24.2 µM
CS(=O)(=O)c1ccc(CSc2ncnc3c2ncn3[C@@H]2C[C@H](CO)[C@@H](O)[C@H]2O)cc1,Ki,[1],73.7 µM
O=[N+]([O-])c1ccc(CSc2ncnc3c2ncn3[C@@H]2C[C@H](CO)[C@@H](O)[C@H]2O)cc1,Ki,[1],94.1 µM
OC[C@H]1C[C@@H](n2cnc3c(SCc4cccc(C(F)(F)F)c4)ncnc32)[C@H](O)[C@@H]1O,Ki,[1],22.2 µM
COc1ccc(CSc2ncnc3c2ncn3[C@@H]2C[C@H](CO)[C@@H](O)[C@H]2O)cc1,Ki,[1],62 µM
OC[C@H]1C[C@@H](n2cnc3c(SCc4ccc(Cl)cc4Cl)ncnc32)[C@H](O)[C@@H]1O,Ki,[1],60.7 µM
Cc1cccc(CSc2ncnc3c2ncn3[C@@H]2C[C@H](CO)[C@@H](O)[C@H]2O)c1,Ki,[1],26.8 µM
O=[N+]([O-])c1cccc(CSc2ncnc3c2ncn3[C@@H]2C[C@H](CO)[C@@H](O)[C@H]2O)c1,Ki,[1],26.6 µM
